Laboratory results from PMC9526468 (Thyroid, 2022).

How the values were obtained:
Assay in all cases: radiolabelled iodothyronine uptake inhibition in transfected COS1 cells
Format in all cases: cell-based
MCT8 (hMCT8) = MCT8 (hMCT8) (Homo sapiens, UniProt P36021)
[1] = molecular target: T1, OATP1A2 (Human (h) OATP1A2) (Homo sapiens, UniProt P46721)
T1 sequence (P46721 1-670): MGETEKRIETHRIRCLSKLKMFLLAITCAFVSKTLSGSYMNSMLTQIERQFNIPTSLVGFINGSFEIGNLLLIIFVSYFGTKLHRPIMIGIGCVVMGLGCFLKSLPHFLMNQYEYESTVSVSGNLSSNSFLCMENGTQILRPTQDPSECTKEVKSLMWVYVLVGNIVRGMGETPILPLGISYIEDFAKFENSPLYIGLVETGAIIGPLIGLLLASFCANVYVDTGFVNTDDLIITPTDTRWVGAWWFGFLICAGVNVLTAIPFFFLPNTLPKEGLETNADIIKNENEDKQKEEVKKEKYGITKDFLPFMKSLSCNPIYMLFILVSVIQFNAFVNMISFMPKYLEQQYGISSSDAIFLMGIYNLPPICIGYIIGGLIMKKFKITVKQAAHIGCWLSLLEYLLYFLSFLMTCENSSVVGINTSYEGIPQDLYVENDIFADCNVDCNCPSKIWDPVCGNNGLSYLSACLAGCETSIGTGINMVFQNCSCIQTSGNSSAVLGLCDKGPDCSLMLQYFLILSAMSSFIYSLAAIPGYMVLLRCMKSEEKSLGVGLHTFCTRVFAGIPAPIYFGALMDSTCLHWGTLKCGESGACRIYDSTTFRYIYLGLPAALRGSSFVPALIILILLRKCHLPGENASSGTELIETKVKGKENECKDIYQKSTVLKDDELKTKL

MCT10 (hMCT10) = molecular target: T2, MCT10 (hMCT10) (Homo sapiens, UniProt Q8TF71)
T2 sequence (Q8TF71 1-515): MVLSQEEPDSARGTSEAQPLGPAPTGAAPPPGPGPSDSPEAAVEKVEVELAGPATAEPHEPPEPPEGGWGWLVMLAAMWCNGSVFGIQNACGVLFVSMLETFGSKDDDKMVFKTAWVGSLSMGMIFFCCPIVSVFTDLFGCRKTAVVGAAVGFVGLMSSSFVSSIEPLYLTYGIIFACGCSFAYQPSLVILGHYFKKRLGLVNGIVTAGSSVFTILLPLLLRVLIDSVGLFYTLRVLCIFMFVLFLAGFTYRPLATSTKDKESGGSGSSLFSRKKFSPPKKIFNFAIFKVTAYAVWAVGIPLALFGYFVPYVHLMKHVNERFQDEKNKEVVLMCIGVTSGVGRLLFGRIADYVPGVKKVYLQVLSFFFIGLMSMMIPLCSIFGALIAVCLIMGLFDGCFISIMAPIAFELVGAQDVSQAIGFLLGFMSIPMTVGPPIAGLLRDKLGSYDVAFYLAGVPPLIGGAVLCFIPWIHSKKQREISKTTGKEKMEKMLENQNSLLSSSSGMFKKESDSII

[2] = molecular target: T3, LAT2 (hSLC7A8, cotransfected with hSLC3A2) (Homo sapiens, UniProt Q9UHI5)
T3 sequence (Q9UHI5 1-535): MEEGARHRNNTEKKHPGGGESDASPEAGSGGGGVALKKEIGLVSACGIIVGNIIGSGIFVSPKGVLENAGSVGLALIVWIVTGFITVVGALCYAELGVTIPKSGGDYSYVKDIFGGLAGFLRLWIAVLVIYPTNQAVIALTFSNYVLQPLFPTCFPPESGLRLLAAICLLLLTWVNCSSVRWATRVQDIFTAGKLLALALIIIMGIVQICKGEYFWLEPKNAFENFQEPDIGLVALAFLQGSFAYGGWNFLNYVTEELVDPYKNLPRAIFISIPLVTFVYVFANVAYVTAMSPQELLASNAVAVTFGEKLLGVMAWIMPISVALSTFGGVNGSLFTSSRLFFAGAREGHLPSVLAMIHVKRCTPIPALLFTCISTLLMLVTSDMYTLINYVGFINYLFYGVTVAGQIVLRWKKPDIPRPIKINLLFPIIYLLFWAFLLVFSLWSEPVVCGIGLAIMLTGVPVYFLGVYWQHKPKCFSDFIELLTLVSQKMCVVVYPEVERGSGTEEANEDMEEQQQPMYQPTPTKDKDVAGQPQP
T3 sequence (P08195 2-529 partner): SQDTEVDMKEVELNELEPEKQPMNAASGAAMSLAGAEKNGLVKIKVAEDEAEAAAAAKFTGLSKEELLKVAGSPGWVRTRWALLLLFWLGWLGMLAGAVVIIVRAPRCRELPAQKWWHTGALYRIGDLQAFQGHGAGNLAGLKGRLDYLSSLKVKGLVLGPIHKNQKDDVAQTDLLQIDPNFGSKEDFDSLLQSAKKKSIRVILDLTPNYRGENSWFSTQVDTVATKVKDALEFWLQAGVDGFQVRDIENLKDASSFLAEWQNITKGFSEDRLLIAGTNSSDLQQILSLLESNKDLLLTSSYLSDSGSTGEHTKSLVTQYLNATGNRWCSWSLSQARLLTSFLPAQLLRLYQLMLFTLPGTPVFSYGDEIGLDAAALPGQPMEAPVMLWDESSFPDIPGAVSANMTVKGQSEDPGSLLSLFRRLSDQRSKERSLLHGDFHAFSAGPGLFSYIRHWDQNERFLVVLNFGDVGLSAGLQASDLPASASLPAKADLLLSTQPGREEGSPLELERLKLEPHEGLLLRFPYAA
Method in brief: (§1)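 COS1 cells cotransfected with 100 ng transporter vector, 100 ng hSLC3A2 (4F2 heavy chain), and 50 ng hCRYM to limit efflux; empty vector served as control. At 48 h post-transfection, cells were washed in BSA-free DPBS+Ca²⁺/Mg²⁺/0.1% glucose. They were then incubated at 37°C with 1 nM 3,3′-T2 plus [¹²⁵I]-3,3′-T2 (5 × 10⁴ cpm) and increasing inhibitor concentrations or vehicle. Finally, cells were rinsed, lysed in 0.1 N NaOH, and gamma-counted.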

[3] = molecular target: LAT1 (hSLC7A5, cotransfected with hSLC3A2) (Homo sapiens, UniProt Q01650)
Method in brief: as §1

MCT8 (hMCT8), sequence (P36021 2-539): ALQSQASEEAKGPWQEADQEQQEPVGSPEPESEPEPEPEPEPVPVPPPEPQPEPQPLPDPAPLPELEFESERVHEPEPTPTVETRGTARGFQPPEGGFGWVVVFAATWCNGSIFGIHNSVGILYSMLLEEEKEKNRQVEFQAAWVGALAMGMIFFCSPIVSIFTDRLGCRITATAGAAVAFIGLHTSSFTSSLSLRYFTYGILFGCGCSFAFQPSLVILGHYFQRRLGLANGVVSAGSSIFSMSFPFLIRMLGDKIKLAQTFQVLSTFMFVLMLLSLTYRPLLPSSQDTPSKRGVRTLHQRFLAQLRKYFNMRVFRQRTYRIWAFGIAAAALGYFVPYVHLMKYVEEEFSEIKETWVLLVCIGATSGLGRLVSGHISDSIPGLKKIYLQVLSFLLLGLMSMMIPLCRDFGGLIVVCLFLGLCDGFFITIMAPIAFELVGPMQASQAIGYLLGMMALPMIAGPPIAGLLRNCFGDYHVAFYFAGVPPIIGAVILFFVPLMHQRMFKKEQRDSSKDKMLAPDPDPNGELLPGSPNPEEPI
LAT1 (hSLC7A5, cotransfected with hSLC3A2), sequence (Q01650 whole entry, one chain of several): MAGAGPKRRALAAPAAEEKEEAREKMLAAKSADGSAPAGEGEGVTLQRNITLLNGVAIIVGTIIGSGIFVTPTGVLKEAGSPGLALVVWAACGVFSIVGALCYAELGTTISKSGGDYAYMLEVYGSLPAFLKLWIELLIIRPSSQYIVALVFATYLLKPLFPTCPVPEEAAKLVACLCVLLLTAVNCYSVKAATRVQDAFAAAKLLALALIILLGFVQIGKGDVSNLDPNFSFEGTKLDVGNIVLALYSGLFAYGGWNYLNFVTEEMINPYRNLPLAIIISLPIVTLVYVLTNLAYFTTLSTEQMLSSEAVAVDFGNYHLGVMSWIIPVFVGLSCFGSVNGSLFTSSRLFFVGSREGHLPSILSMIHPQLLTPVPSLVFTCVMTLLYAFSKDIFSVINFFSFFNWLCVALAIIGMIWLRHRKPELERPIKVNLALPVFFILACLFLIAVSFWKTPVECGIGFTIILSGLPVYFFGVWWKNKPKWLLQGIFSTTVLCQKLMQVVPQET

SMILES	IC50 (MCT8 (hMCT8)) [µM]	IC50 [1] [µM]	IC50 (MCT10 (hMCT10)) [mM]	other results
COc1cc([C@@H]2Oc3c(O)cc([C@H]4Oc5cc(O)cc(O)c5C(=O)[C@@H]4O)cc3[C@H]2CO)ccc1O [Silychristin]	0.12	> 10		
COc1ccc(CCN(C)CCCC(C#N)(c2ccc(OC)c(OC)c2)C(C)C)cc1OC (stereo not shown) [Verapamil]	~100	1.5	> 0.1	
NC1(C(=O)O)CC2CCC1C2 (stereo not shown) [BCH, 2-Amino-2-norbornanecarboxylic acid]				IC50 [2]: ~100 µM; IC50 [3]: 146 µM
C[C@@H]1O[C@@H](O[C@H]2[C@H](Oc3cc(O)c4c(c3)O[C@H](c3ccc(O)cc3)CC4=O)O[C@H](CO)[C@@H](O)[C@@H]2O)[C@H](O)[C@H](O)[C@H]1O [Naringin]		23		

Now from value to molecule, other results behind:

IC50 (MCT8 (hMCT8)) [µM]	IC50 [1] [µM]	IC50 (MCT10 (hMCT10)) [mM]	SMILES	other results
	50		CO[C@H]1/C=C/O[C@@]2(C)Oc3c(C)c(O)c4c(O)c(c(/C=N/N5CCN(C)CC5)c(O)c4c3C2=O)NC(=O)/C(C)=C\C=C\[C@H](C)[C@H](O)[C@@H](C)[C@@H](O)[C@@H](C)[C@H](OC(C)=O)[C@@H]1C [Rifampicin]	
		> 10	N[C@@H](Cc1c[nH]c2ccccc12)C(=O)O [L-tryptophan]	
